Experimental data published in ChEMBL document CHEMBL1240455, “Synthesis of 5-[alkoxy-(4-nitro-phenyl)-methyl]-uridines and study of their cytotoxic activity” (Eur J Med Chem, 2010).
In brackets after ≈: the same amount, converted by molar mass.

Key:
K562 [1] = assay: Cytotoxicity against human K562 cells after 72 hrs by MTT assay; format: functional, cell-based
Outline: (§1)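 Cells seeded at 2500–30,000 per well by cell type and pre-incubated 24 h at 37 °C, 5% CO2. Compounds dissolved in 10% DMSO, added as four-fold dilutions at time zero, tested in quadruplicate. Exposure 72 h at 37 °C, 5% CO2, 100% humidity. MTT then added for 1–4 h, formazan dissolved overnight at 37 °C, OD read at 540 nm. IC50 taken from dose-response curves relative to control wells.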

Staphylococcus aureus [2] = assay: Antimicrobial activity against methicillin-resistant Staphylococcus aureus after 24 hrs; format: functional
CCRF-CEM [3] = assay: Cell cycle arrest in human CEM cells assessed as accumulation at G0/G1 phase using propidium iodide staining at IC50 concentration after 24 hrs by flow cytometry; format: functional
CCRF-CEM [4] = assay: Inhibition of DNA synthesis in human CEM cells assessed as BrDU incorporation using propidium iodide staining at 5 times IC50 concentration after 24 hrs by flow cytometry; format: functional; set-up: scale not given: the % may be the effect or the level left
Outline: (§2)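 CEM cells exposed at 1× and 5× IC50 for 3, 6, 9 and 24 h, then pulsed with BrdU for 30 min at 37 °C. Cells fixed overnight in ice-cold 70% ethanol and DNA denatured in 2 M HCl for 30 min. Neutralised with 0.1 M sodium borate, then stained with anti-BrdU antibody, FITC secondary, and propidium iodide/RNase. Read by flow cytometry at 488 nm.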

[5] = tested on: Staphylococcus haemolyticus; assay: Antimicrobial activity against Staphylococcus haemolyticus after 24 hrs; format: functional
Outline: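 MIC taken as the lowest concentration preventing bacterial growth after 24 h incubation at 37 °C. Strains came from the Czech Collection of Microorganisms or from clinical isolates of hospital patients.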

CCRF-CEM [6] = assay: Cell cycle arrest in human CEM cells assessed as accumulation at G2/M phase using propidium iodide staining at IC50 concentration after 24 hrs by flow cytometry; format: functional
CCRF-CEM [7] = assay: Induction of apoptosis in human CEM cells using propidium iodide staining at IC50 concentration after 24 hrs by flow cytometry; format: functional
CCRF-CEM [8] = assay: Inhibition of RNA synthesis in human CEM cells assessed as BrU incorporation using propidium iodide staining at 5 times IC50 concentration after 24 hrs by flow cytometry; format: functional; set-up: scale not given: the % may be the effect or the level left
Outline: (§3)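 RNA synthesis measured by flow cytometry of incorporated 5-bromouridine, detected with a cross-reacting anti-BrdU antibody. CEM cells exposed at 1× and 5× IC50 for 3, 6, 9 and 24 h and pulsed for 30 min at 37 °C before harvest. Fixed 15 min in 1% paraformaldehyde/0.05% NP-40 in PBS and stored at 4 °C at least overnight. Stained with primary and FITC secondary antibodies, 30 min each at room temperature.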

K562 [9] = assay: Cytotoxicity against human paclitaxel-resistant K562 cells after 72 hrs by MTT assay; format: functional, cell-based; outline: as §1
CCRF-CEM [10] = assay: Induction of apoptosis in human CEM cells using propidium iodide staining at 5 times IC50 concentration after 24 hrs by flow cytometry; format: functional
CCRF-CEM [11] = assay: Induction of mitotic arrest in human CEM cells assessed as pH3Ser10 positive cells at IC50 concentration after 24 hrs by flow cytometry; format: functional
CCRF-CEM [12] = assay: Cell cycle arrest in human CEM cells assessed as accumulation at S phase using propidium iodide staining at IC50 concentration after 24 hrs by flow cytometry; format: functional
CCRF-CEM [13] = assay: Inhibition of RNA synthesis in human CEM cells assessed as BrU incorporation using propidium iodide staining at IC50 concentration after 24 hrs by flow cytometry; format: functional; set-up: scale not given: the % may be the effect or the level left; outline: as §3
CCRF-CEM [14] = assay: Cytotoxicity against human CEM cells after 72 hrs by MTT assay; format: functional, cell-based; outline: as §1
A549 = assay: Cytotoxicity against human A549 cells after 72 hrs by MTT assay; format: functional, cell-based; outline: as §1
Staphylococcus aureus [15] = assay: Antimicrobial activity against Staphylococcus aureus CCM 3953 after 24 hrs; format: functional; details: CCM 3953, 24 h
CCRF-CEM [16] = assay: Inhibition of DNA synthesis in human CEM cells assessed as BrDU incorporation using propidium iodide staining at IC50 concentration after 24 hrs by flow cytometry; format: functional; set-up: scale not given: the % may be the effect or the level left; outline: as §2
CCRF-CEM [17] = assay: Induction of mitotic arrest in human CEM cells assessed as pH3Ser10 positive cells at 5 times IC50 concentration after 24 hrs by flow cytometry; format: functional
Enterococcus faecalis = assay: Antimicrobial activity against Enterococcus faecalis CCM 4224 after 24 hrs; format: functional; details: CCM 4224, 24 h
[18] = Cytotoxicity against human CEM-DNR-B cells after 72 hrs by MTT assay; format: functional, cell-based; outline: as §1
CCRF-CEM [19] = assay: Cell cycle arrest in human CEM cells assessed as accumulation at G0/G1 phase using propidium iodide staining at 5 times IC50 concentration after 24 hrs by flow cytometry; format: functional
Outline: (§4)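 CEM T-lymphoblastic leukemia cells were exposed to compound at 1× and 5× IC50 over a 24 h interval. DNA content was measured by flow cytometry with a 488 nm laser.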

CCRF-CEM [20] = assay: Cell cycle arrest in human CEM cells assessed as accumulation at G2/M phase using propidium iodide staining at 5 times IC50 concentration after 24 hrs by flow cytometry; format: functional; outline: as §4
CCRF-CEM [21] = assay: Cell cycle arrest in human CEM cells assessed as accumulation at S phase using propidium iodide staining at 5 times IC50 concentration after 24 hrs by flow cytometry; format: functional; outline: as §4

SMILES	IC50 (K562 [1]; Homo sapiens, K562, 72 h) [µM]	Activity (CCRF-CEM [3]) [%]	Activity (CCRF-CEM [4]) [%]	Activity (CCRF-CEM [6]) [%]	Activity (CCRF-CEM [7]) [%]	Activity (CCRF-CEM [8]) [%]	IC50 (K562 [9]; Homo sapiens, K562, 72 h) [µM]	Activity (CCRF-CEM [10]) [%]	Activity (CCRF-CEM [11]) [%]	Activity (CCRF-CEM [12]) [%]	Activity (CCRF-CEM [13]) [%]	IC50 (CCRF-CEM [14]; Homo sapiens, CCRF-CEM, 72 h) [µM]	IC50 (A549; Homo sapiens, A549, 72 h) [µM]	Activity (CCRF-CEM [16]) [%]	Activity (CCRF-CEM [17]) [%]	IC50 ([18]; Homo sapiens, 72 h) [µM]	IC50 (K562 [1]; k562) [µM]	IC50 (K562 [9]; k562) [µM]	IC50 (CCRF-CEM [14]; ccrf-cem) [µM]	IC50 (A549; a549) [µM]	further results
CCCCCCCCOC(c1ccc([N+](=O)[O-])cc1)c1cn([C@@H]2O[C@H](CO)[C@@H](O)[C@H]2O)c(=O)[nH]c1=O (single isomer, unassigned; (+))	15.1	42.36	6.01	9.83	7	1.44	33.1	76	2.05	47.81	58.1	11.4	38.7	46.03	0.03	34.6					MIC (Staphylococcus aureus [2]): 100 µM (≈ 50.8 µg/mL); MIC [5]: 200 µM (≈ 102 µg/mL); MIC (Staphylococcus aureus [15]): 100 µM (≈ 50.8 µg/mL); MIC (Enterococcus faecalis): 200 µM (≈ 102 µg/mL)
CCCCCCOC(c1ccc([N+](=O)[O-])cc1)c1cn([C@@H]2O[C@H](CO)[C@@H](O)[C@H]2O)c(=O)[nH]c1=O (single isomer, unassigned; (-))																	64.5	137	45.5	156	IC50 [18]: 146 µM
CCCCCCCCCOC(c1ccc([N+](=O)[O-])cc1)c1cn([C@@H]2O[C@H](CO)[C@@H](O)[C@H]2O)c(=O)[nH]c1=O (single isomer, unassigned; (-))		43.38	0.95	8.83		1.9			1.74	47.79	57.26			47.38	0.04		13	23.9	10	29.1	IC50 [18]: 33.8 µM
CCCCCCCOC(c1ccc([N+](=O)[O-])cc1)c1cn([C@@H]2O[C@H](CO)[C@@H](O)[C@H]2O)c(=O)[nH]c1=O (stereo in doubt; (+)7g)	33.6						42.8						39.8			104			12.8		
CCCCCCOC(c1ccc([N+](=O)[O-])cc1)c1cn([C@@H]2O[C@H](CO)[C@@H](O)[C@H]2O)c(=O)[nH]c1=O (stereo in doubt; (+)-7f)	58.4						141					39.8	121			131					
CCCCCCCCCOC(c1ccc([N+](=O)[O-])cc1)c1cn([C@@H]2O[C@H](CO)[C@@H](O)[C@H]2O)c(=O)[nH]c1=O (stereo in doubt; (+)-7i)	10.9	40.95	2.95	11.25	4	0.8	14.6	83	1.66	47.81	60.22	7.9	23.1	52.17	0.25	32.3					MIC (Staphylococcus aureus [2]): 50 µM (≈ 26.1 µg/mL); MIC [5]: 100 µM (≈ 52.2 µg/mL); MIC (Staphylococcus aureus [15]): 50 µM (≈ 26.1 µg/mL); MIC (Enterococcus faecalis): 50 µM (≈ 26.1 µg/mL)
CCCCCCCOC(c1ccc([N+](=O)[O-])cc1)c1cn([C@@H]2O[C@H](CO)[C@@H](O)[C@H]2O)c(=O)[nH]c1=O (stereo in doubt; (-)-8g)																	36.7	52.3	29	69.9	IC50 [18]: 95.6 µM
CCCCCCCCOC(c1ccc([N+](=O)[O-])cc1)c1cn([C@@H]2O[C@H](CO)[C@@H](O)[C@H]2O)c(=O)[nH]c1=O (stereo in doubt; (-)-8h)		40.02	6.67	11.33	5	1.61		71	1.68	48.56	56.18			48.73	0.01		24.7	34.4	16.9	39.7	IC50 [18]: 36.6 µM
Nc1nc(F)nc2c1ncn2[C@@H]1O[C@H](CO)[C@@H](O)[C@@H]1O [FLUDARABINE]	267	39.66	10.37	19.5	62.1	8.92	0.26	74.84	0.28	40.84	7.62	19.5	47.4	14.12	0.01	1.01					Activity (CCRF-CEM [19]): 42.11%; Activity (CCRF-CEM [20]): 4.95%; Activity (CCRF-CEM [21]): 52.94%
Nc1nc2[nH]cnc2c(=S)[nH]1 [THIOGUANINE]	1.54	43.42	19.82	7.19	11.27	48.93	3.9	18.69	1.21	49.39	45.84	2.98	2.82	35.32	0.43	9.47					Activity (CCRF-CEM [19]): 43.58%; Activity (CCRF-CEM [20]): 9.95%; Activity (CCRF-CEM [21]): 46.47%
